The values below come from ChEMBL document CHEMBL5038608, “Design, synthesis, and biological evaluation of novel pyrrolidinone small-molecule Formyl peptide receptor 2 agonists” (Eur J Med Chem, 2021).

pEC50: −log10 of the molar value. Activity calls are given as the source filed them. No cut-off for these calls is given here. A value given as a limit tells only on which side of the number the result lay.

Series [1] addresses T1, N-formyl peptide receptor 2 (Homo sapiens) (UniProt P25090).
T1 sequence (whole entry): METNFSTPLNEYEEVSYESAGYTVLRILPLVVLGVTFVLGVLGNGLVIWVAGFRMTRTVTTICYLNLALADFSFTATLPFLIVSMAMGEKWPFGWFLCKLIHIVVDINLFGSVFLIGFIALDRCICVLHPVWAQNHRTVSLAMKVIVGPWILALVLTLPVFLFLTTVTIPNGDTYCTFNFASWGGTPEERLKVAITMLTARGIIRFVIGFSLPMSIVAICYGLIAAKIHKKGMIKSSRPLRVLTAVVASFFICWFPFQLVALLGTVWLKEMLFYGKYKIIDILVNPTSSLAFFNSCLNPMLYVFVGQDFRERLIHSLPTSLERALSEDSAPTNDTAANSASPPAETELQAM
In words: Agonist activity at FPRL1 (unknown origin) expressed in CHO-K1 cells assessed as stimulation of beta-arrestin recruitment […] incubated for 150 mins by beta-galactosidase based PathHunter assay. It counts as functional, cell-based. Summed up: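 PathHunter CHO-K1 FPRL1 cells carry complementing β-galactosidase fragments. Plated at 5000/well, held 1 h RT, then overnight at 37 °C. Compounds were half-log serially diluted from 10 mM stocks in PBS. Stimulation 150 min at 37 °C; W-peptide (WKYMVm, 100 nM) was the high control. Detection reagent added for 60 min RT in the dark, with chemiluminescence read-out.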

Series [2] addresses T1, N-formyl peptide receptor 2 (Homo sapiens). In words: Agonist activity at FPRL1 (unknown origin) expressed in CHO-K1 cells assessed as increase in calcium mobilization […] incubated for 2.5 hrs by cellular based FLIPR assay. It counts as functional, cell-based. Summed up:
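CHO-K1 cells overexpressing human FPR2 (PathHunter FPRL1 line), plated at 20,000/well in F-12 with 10% FBS and held 1 h RT, then overnight at 37 °C. Calcium 6 dye loaded 2 h at 37 °C, then 30 min RT in the dark. Compounds were half-log serially diluted from 10 mM stocks in HBSS with 20 mM HEPES. Cytosolic Ca2+ rise read on FLIPR Tetra.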
(Calcium assays in cells follow changes in intracellular calcium, usually with a dye or a luminescent sensor.)

The target in series [3] is T2, N-formyl peptide receptor 2 (Homo sapiens, UniProt P25090).
T2 sequence (P25090 whole entry): T1 sequence (whole entry)
In words: Agonist activity at FPRL1 (unknown origin) expressed in CHO-K1 cells assessed as stimulation of beta-arrestin recruitment incubated for 150 mins by beta-galactosidase based PathHunter assay. It counts as functional, cell-based. Particulars: for EC50: cho-k1; for pEC50: read-out: EC50. Summed up:
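PathHunter CHO-K1 FPRL1 cells expressing β-gal enzyme-fragment complementation, 5000 cells/well, held overnight at 37 °C. Stimulated with half-log serial dilutions of compounds (10 mM stocks in PBS) for 150 min at 37 °C. High control was WKYMVm at 100 nM. Detection reagent added for 60 min at RT in the dark, then chemiluminescence read.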
(Arrestin recruitment assays detect the binding of arrestin to an activated receptor.)

Series [4] deals with T2, N-formyl peptide receptor 2. In words: Agonist activity at FPRL1 (unknown origin) expressed in CHO-K1 cells assessed as increase in calcium mobilization incubated for 2.5 hrs by cellular based FLIPR assay. To be noted: for EC50: cho-k1; for pEC50: read-out: EC50. It counts as functional, cell-based. Summed up:
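CHO-K1 cells overexpressing hFPR2, plated at 20,000 cells/well in F-12 with 10% FBS and held overnight at 37 °C. Loaded with FLIPR Calcium 6 dye for 2 h at 37 °C, then 30 min at RT in the dark. Compounds were half-log serially diluted from 10 mM stocks in HBSS/20 mM HEPES. Cytosolic Ca2+ rise read on FLIPR Tetra. WKYMVm served as control.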

The nature of series [5]: Distribution coefficient, logD of compound at pH 7.4 by shake flask method based LC-MS/MS analysis. It counts as physicochemical. To be noted: octanol/water, read-out: logD. Summed up:
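Shake-flask method: compound diluted from 10 mM DMSO stock into equal volumes of octanol and PBS, final concentration 100 µM. Shaken 12 h, then centrifuged. Both layers analysed in triplicate by LC-MS/MS (MRM, C8 UPLC). LogD = log10 of the octanol/buffer peak-area ratio.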

Series [6] in a line: Microsomal stability in human liver microsomes assessed as half life at 1 uM preincubated for 5 mins followed by NADPH regenerating system addition measured after 30 mins by LC-MS/MS analysis. It counts as ADME, Microsome. Particulars: t1/2, time 35 min. Summed up:
(§1)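 Human or mouse liver microsomes (0.2 mg/mL protein) with compound at 1 µM final, pre-incubated 5 min at 37 °C. Reaction started with NADPH generating solution and agitated at 37 °C, with samples quenched up to 30 min. Centrifuged; supernatant analysed in triplicate by LC-MS.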
Background: Liver microsomes are vesicles of endoplasmic reticulum, rich in cytochrome P450 enzymes.

The nature of series [7]: Microsomal stability in mouse liver microsomes assessed as half life at 1 uM preincubated for 5 mins followed by NADPH regenerating system addition measured after 30 mins by LC-MS/MS analysis. It counts as ADME, Microsome. Particulars: t1/2, time 35 min. Summed up:
as §1

Where [8] appears, read: filed as agonist, time 0.067 hrs, in the assay text read “measured for 240 s” for “incubated for 2.5 hrs”.

As for `CC(C)(C)OC(=O)N1CCC[C@H](N2CCC(NC(=O)Nc3ccc(Br)cc3)C2=O)C1` (stereo in doubt; 19), the values for the maximum response (Emax) in series [1] (filed as agonist) and in series [2] (setting [8]) were 89% and 71%, respectively.
In the same order, the values of `O=C(Nc1ccc(Br)cc1)NC1CCN(C2CCN(Cc3ccccc3)C2)C1=O` (stereo in doubt; 17) are 100% and 128%.
With `CC(NC(=O)NC1CC(C)N(c2ccccc2)C1=O)c1ccncc1` (stereo not drawn), the EC50 entry in series [3] and in series [4] was “Not Active” each time. Moreover, the logD (in general, lipophilicity at a set pH, counting ionised and neutral species) in series [5] was determined as 2.8. In addition, the Emax entry in series [1] and in series [2] (time 2.5 hrs) was “inactive” each time. In addition, the half-life (as a rule, how long it takes for the measured level to halve) at 1 µM is 8.42 h in series [6] and 2.52 h in series [7].
Consider `CC(C)(C)OC(=O)N1CCC[C@H](N2CCC(NC(=O)Nc3ccc(Br)cc3)C2=O)C1` (stereo in doubt; 20), for which the maximum response (Emax) (as a rule, the greatest response seen or fitted, relative to the assay's reference) in series [1] (filed as agonist) is 86%; in series [2] (setting [8]), 73%.
As for `N#Cc1ccc(NC(=O)NC2CCN(c3ccccc3F)C2=O)cc1` (stereo not drawn), the EC50 result in series [3] is “Not Active”. The pEC50 – broadly, the negative decadic logarithm of the EC50, by convention in mol/L – in series [4] is 4.82. Further, in series [5], the logD was 2.7. Besides, in series [1], the Emax entry is “inactive”. For the same compound, the half-life at 1 µM in series [6] was 1.42 h; in series [7], 2.87 h. The maximal response (Emax) in series [2] (setting [8]) was 123%.
In the case of `COc1ccc(CNC(=O)NC2CCN(c3ccccc3)C2=O)cc1` (stereo not drawn), the EC50 result in series [3] and in series [4] was “Not Active” throughout. The pH-dependent lipophilicity (logD) in series [5] is 1.99. Besides, the Emax entry in series [1] and in series [2] (time 2.5 hrs) was “inactive” each time. For the same compound, the half-life at 1 µM in series [6] worked out at 5.48 h; in series [7] it was 5.95 h.
For `CCc1ccc(C(C)NC(=O)NC2CCN(c3cnn(C)c3)C2=O)cc1` (stereo not drawn), the EC50 entry in series [3] and in series [4] was “Not Active” each time. Also, the Emax result in series [1] and in series [2] (time 2.5 hrs) was “inactive” each time.
On to `O=C(Nc1ccc(Br)cc1)NC1CCN(C2CCN(Cc3ccccc3)C2)C1=O` (stereo in doubt; 18), for which the results for the Emax in series [1] (filed as agonist) and in series [2] (setting [8]) were 99% and 84%, respectively.
Take `CC(NC(=O)NC1CCN(c2ccccc2)C1=O)c1ccncc1` (stereo not drawn): the EC50 result in series [3] and in series [4] was “Not Active” in each case. Moreover, in series [5], the logD stood at 2. Moreover, the Emax result in series [1] and in series [2] (time 2.5 hrs) was “inactive” in each case. In addition, the half-life at 1 µM in series [6] is 6.83 h.
As for `Cn1cc(N2CCC(NC(=O)NCc3cc(F)cc(F)c3)C2=O)cn1` (stereo not drawn), the EC50 result in series [3] and in series [4] was “Not Active” each time. For the same compound, the pH-dependent lipophilicity (logD) in series [5] was found to be 2.1. The Emax entry in series [1] and in series [2] (time 2.5 hrs) was “inactive” in each case. Besides, the half-life at 1 µM in series [6] was determined as 9.73 h.
As to `O=C(Nc1ccc(Br)cc1)NC1CCN(C2CCN(c3ncccn3)CC2)C1=O` (stereo not drawn), the pEC50 is 6.41 in series [3] and 8.10 in series [4]. Besides, the pH-dependent lipophilicity (logD) in series [5] turned out to be 3.9. Also, the maximal effect (Emax) in series [1] (filed as agonist) turned out to be 96%. In addition, the results for the half-life at 1 µM in series [6] and in series [7] were 0.95 h and 0.733 h, respectively.
For the compound `CC1CC(NC(=O)NCc2nccn2C)C(=O)N1c1ccccc1` (stereo not drawn), the EC50 result in series [3] and in series [4] was “Not Active” each time. In addition, in series [5], the logD is 1. The Emax result in series [1] and in series [2] (time 2.5 hrs) was “inactive” throughout.
For `O=C(Nc1ccc(Br)cc1)NC1CCN(c2ccc(F)cc2)C1=O` (stereo not drawn), the pEC50 in series [3] was 6.29; in series [4], 5.71. In addition, the logD in series [5] is over 4. In addition, the half-life at 1 µM was over 6.67 h in series [6] and 0.55 h in series [7].
As to `O=C(Nc1ccc(Br)cc1)NC1CCN(c2cnn(-c3ccccc3)c2)C1=O` (stereo not drawn), the EC50 result in series [3] and in series [4] was “Not Active” in each case. In addition, the log distribution coefficient (logD) in series [5] is over 4. Moreover, the Emax entry in series [1] and in series [2] (time 2.5 hrs) was “inactive” throughout. Further, the half-life at 1 µM in series [6] turned out to be 3.48 h; in series [7] it was 1.78 h.
